This note sets out measurements from ChEMBL document CHEMBL2311465, “Synthesis of novel naphthoquinone aliphatic amides and esters and their anticancer evaluation” (Eur J Med Chem, 2013).

Structures are written as SMILES. Active and inactive are the calls of the source. No cut-off for these calls is given here.

One test has as its system Vero. The test can be described thus: Cytotoxicity against african geen monkey Vero cells after 4 days by GFP reporter assay. The format is cell-based, Chlorocebus sabaeus. The gist of the method:
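Vero cells (GFP-expressing, grown with geneticin at 37 °C, 5% CO2) added to test compounds diluted in 0.5% DMSO and incubated 4 days at 37 °C, 5% CO2. Bottom-read fluorescence at ex 485/em 535 nm; day-0 background subtracted from the day-4 signal. Typical values from six replicate experiments.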

The next test deals with KB. Description: Cytotoxicity against human KB cells after 3 days by resazurin microplate assay. It is filed as functional, cell-based. As to conditions: 72 h. An outline of the steps:
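KB cells (ATCC CCL-17) harvested in log phase and diluted to 7 × 10^4 cells/mL, then added to samples diluted in 0.5% DMSO. Incubated 3 days at 37 °C, 5% CO2, then resazurin added and plates held 4 h at 37 °C. Fluorescence read at ex 530/em 590 nm. IC50 fitted from 6 two-fold serial concentrations; six replicate experiments.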

The target of test [1] is DNA topoisomerase 2-alpha (Homo sapiens) (UniProt P11388). The test can be described thus: Inhibition of human topoisomerase 2-alpha-mediated decatenation of kinetoplast DNA at 50 uM after 1 hr by agarose gel electrophoretic analysis. An outline of the steps:
(§1)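 kDNA (60 ng) incubated with 2 units of human TopoIIα, with or without compound, for 1 h at 37 °C. Buffer: 50 mM Tris-Cl pH 8.0, 150 mM NaCl, 10 mM MgCl2, 0.5 mM dithiothreitol, 2 mM ATP. Decatenation judged by presence or absence of enzyme activity.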

The target is the same in test [2]. The test can be described thus: Inhibition of human topoisomerase 2-alpha-mediated decatenation of kinetoplast DNA at 5 uM after 1 hr by agarose gel electrophoretic analysis. The gist of the method: as §1
Test [3] shares this target. The test can be described thus: Inhibition of human topoisomerase 2-alpha-mediated decatenation of kinetoplast DNA at 10 to 20 uM after 1 hr by agarose gel electrophoretic analysis. The gist of the method:
as §1

Setting [4] is: Chlorocebus sabaeus, Vero, 96 h, read-out: IC50.

DNA topoisomerase 2-alpha (Homo sapiens), sequence (P11388 whole entry): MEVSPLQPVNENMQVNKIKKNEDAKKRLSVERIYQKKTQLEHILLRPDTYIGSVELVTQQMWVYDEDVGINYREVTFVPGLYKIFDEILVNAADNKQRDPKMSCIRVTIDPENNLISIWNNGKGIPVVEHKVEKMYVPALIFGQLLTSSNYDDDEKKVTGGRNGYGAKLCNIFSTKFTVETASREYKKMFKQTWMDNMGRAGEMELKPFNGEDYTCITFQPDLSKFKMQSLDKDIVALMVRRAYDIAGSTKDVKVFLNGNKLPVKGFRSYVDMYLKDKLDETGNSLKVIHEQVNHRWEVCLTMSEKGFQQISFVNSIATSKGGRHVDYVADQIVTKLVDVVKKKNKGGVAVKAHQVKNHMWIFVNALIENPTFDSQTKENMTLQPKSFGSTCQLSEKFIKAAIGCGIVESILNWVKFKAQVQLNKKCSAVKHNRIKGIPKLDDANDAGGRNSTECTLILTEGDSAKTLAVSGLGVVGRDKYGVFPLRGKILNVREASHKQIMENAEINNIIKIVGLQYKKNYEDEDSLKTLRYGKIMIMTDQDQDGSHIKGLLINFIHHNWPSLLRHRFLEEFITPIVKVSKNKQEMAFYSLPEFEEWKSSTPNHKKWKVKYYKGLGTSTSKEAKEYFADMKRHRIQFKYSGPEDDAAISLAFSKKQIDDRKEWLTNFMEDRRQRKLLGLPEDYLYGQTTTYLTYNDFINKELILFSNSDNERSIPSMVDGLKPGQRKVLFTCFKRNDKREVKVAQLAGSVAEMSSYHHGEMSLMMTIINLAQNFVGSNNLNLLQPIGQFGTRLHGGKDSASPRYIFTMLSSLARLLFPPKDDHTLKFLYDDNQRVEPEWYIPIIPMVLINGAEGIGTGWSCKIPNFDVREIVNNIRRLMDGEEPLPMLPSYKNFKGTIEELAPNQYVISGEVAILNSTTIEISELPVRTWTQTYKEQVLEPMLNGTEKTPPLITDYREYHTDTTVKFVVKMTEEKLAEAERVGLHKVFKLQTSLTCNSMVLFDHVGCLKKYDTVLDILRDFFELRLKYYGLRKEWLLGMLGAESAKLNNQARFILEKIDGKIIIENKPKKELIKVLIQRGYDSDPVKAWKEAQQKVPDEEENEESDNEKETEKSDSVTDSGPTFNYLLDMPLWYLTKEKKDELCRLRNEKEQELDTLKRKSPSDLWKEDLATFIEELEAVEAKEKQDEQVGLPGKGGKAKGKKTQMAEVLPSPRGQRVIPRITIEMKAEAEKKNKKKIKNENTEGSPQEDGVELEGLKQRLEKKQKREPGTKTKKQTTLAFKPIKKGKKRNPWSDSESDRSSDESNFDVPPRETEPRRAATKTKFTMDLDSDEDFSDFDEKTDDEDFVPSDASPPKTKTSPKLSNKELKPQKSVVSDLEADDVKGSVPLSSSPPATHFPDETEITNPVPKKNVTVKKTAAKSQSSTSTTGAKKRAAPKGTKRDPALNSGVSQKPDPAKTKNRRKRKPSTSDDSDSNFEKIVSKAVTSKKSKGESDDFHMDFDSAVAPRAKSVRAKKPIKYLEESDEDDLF

Consider `CCCCCCCCCCCCCC(=O)NCC(C)(C)CC1=C(O)C(=O)c2ccccc2C1=O`, for which the figures for the IC50 with Vero (setting [4]) and in the test on KB were 9.81 µM and 25.1 µM, respectively.
As to `CCCCCCCCCC(=O)OCC(C)(C)CC1=C(O)C(=O)c2ccccc2C1=O`, it took 55.5 µM to reach half-maximal inhibition in the test with KB (IC50).
On the same count and under the same terms, the result for `CCCCCCCCCCCC(=O)OCC(C)(C)CC1=C(O)C(=O)c2ccccc2C1=O` reads 35.7 µM.
On to `CCCCCCC(=O)NCC(C)(C)CC1=C(O)C(=O)c2ccccc2C1=O`, for which the results for the IC50 in the test with Vero (setting [4]) and in the test on KB were 24.8 µM and 28.2 µM, respectively.
As for `CCC(C)C(=O)NCC(C)(C)CC1=C(O)C(=O)c2ccccc2C1=O` (configuration not stated), the IC50 entry was “Non-toxic” in the test on Vero (vero) and 102 µM in the test on KB.
As for `CCCCCCC(C)C(=O)NCC(C)(C)CC1=C(O)C(=O)c2ccccc2C1=O` (configuration not stated), the IC50 was 15.5 µM with Vero (setting [4]) and 23.7 µM in the test on KB.
The compound `CCCCCCCC(=O)OCC(C)(C)CC1=C(O)C(=O)c2ccccc2C1=O` registered a half-maximal inhibitory concentration (IC50) in the test with KB of 38.3 µM.
On the same count and under the same terms, to `CCCCCCCCCCC(=O)OCC(C)(C)CC1=C(O)C(=O)c2ccccc2C1=O` belongs 54.8 µM; to `CCCCCCC(C)C(=O)OCC(C)(C)CC1=C(O)C(=O)c2ccccc2C1=O` (configuration not stated), 16.8 µM.
`CCCCCCCC(=O)NCC(C)(C)CC1=C(O)C(=O)c2ccccc2C1=O`: the IC50 worked out at 18.4 µM in the test on Vero (setting [4]) and 24.6 µM with KB.
With `CCCCCCC(=O)OCC(C)(C)CC1=C(O)C(=O)c2ccccc2C1=O`, inhibition with KB was half-maximal at 14.4 µM (IC50).
Turning to `CCCCCC(=O)OCC(C)(C)CC1=C(O)C(=O)c2ccccc2C1=O`, 41 µM corresponded to half-maximal inhibition with KB (IC50).
As to `CCC(C)C(=O)OCC(C)(C)CC1=C(O)C(=O)c2ccccc2C1=O` (configuration not stated), the IC50 in the test with KB is 4.65 µM.
Still for that read-out and setting: the result for `CCCCCCCCCCCCCC(=O)OCC(C)(C)CC1=C(O)C(=O)c2ccccc2C1=O` reads 51.4 µM.
As to `CCCC(C)C(=O)OCC(C)(C)CC1=C(O)C(=O)c2ccccc2C1=O` (configuration not stated), in the test on KB, inhibition was half-maximal at 1.76 µM (IC50). Moreover, in test [1], the inhibition entry is “Active”.
Turning to `CCCCC(=O)OCC(C)(C)CC1=C(O)C(=O)c2ccccc2C1=O`, the IC50 in the test on KB amounted to 27.8 µM.
The same measure, in the same setting: to `CCC(=O)OCC(C)(C)CC1=C(O)C(=O)c2ccccc2C1=O` belongs 84.4 µM.
As to `CCCCCCCCCCC(=O)NCC(C)(C)CC1=C(O)C(=O)c2ccccc2C1=O`, the results for the IC50 in the test on Vero (setting [4]) and with KB were 14.9 µM and 17.6 µM, respectively.
The corresponding values for `CCCCCCCCCC(=O)NCC(C)(C)CC1=C(O)C(=O)c2ccccc2C1=O` are 15 µM and 18.5 µM.
With `COc1cccc2c1C(=O)c1c(O)c3c(c(O)c1C2=O)C[C@@](O)(C(=O)CO)C[C@@H]3O[C@H]1C[C@H](N)[C@H](O)[C@H](C)O1` [DOXORUBICIN], the IC50 in the test on KB amounted to 0.96 µM.
As for `CC(C)C(=O)NCC(C)(C)CC1=C(O)C(=O)c2ccccc2C1=O`, the IC50 entry with Vero (vero) is “Non-toxic”; in the test on KB it was 94.6 µM.
Turning to `CCCC(C)C(=O)NCC(C)(C)CC1=C(O)C(=O)c2ccccc2C1=O` (configuration not stated), the IC50 was 48.1 µM with Vero (setting [4]) and 47.1 µM with KB. The inhibition result in test [1] was “Active”.
Take `CCCC(=O)OCC(C)(C)CC1=C(O)C(=O)c2ccccc2C1=O`: in the test with KB, the IC50 is 43 µM.
On the same count and under the same terms, the result for `CCCCCCCCCCCCCCCCCC(=O)OCC(C)(C)CC1=C(O)C(=O)c2ccccc2C1=O` reads 76.7 µM.
Take `CCCCCCCCCCCCCCCCCC(=O)NCC(C)(C)CC1=C(O)C(=O)c2ccccc2C1=O`: the IC50 is 5.76 µM in the test with Vero (setting [4]) and 6.35 µM with KB.
`CCCCCCCCCCCCCCCC(=O)OCC(C)(C)CC1=C(O)C(=O)c2ccccc2C1=O` came in with an IC50 in the test with KB of 27.1 µM. For the same compound, the inhibition result in test [1] was “Active”.
As to `CCCCCC(=O)NCC(C)(C)CC1=C(O)C(=O)c2ccccc2C1=O`, the IC50 with Vero (setting [4]) worked out at 46.6 µM; in the test with KB, 40.2 µM.
The corresponding values for `CCCCCCCCC(=O)NCC(C)(C)CC1=C(O)C(=O)c2ccccc2C1=O` are 16.7 µM and 19.7 µM.
Turning to `CCCCCCCCCCCCCCCC(=O)NCC(C)(C)CC1=C(O)C(=O)c2ccccc2C1=O`, the figures for the IC50 in the test on Vero (setting [4]) and with KB were 5.6 µM and 5.12 µM, respectively. The inhibition entry in test [1] and in test [3] was “Active” in each case. Further, the inhibition entry in test [2] is “inactive”.
Take `CCCCCCCCCCCC(=O)NCC(C)(C)CC1=C(O)C(=O)c2ccccc2C1=O`: the results for the IC50 with Vero (setting [4]) and with KB were 13.9 µM and 12.8 µM, respectively.
For the compound `CC(C)C(=O)OCC(C)(C)CC1=C(O)C(=O)c2ccccc2C1=O`, in the test on KB, the IC50 worked out at 14.4 µM.
Same read-out and setting: to `CCCCCCCCC(=O)OCC(C)(C)CC1=C(O)C(=O)c2ccccc2C1=O` belongs 38.7 µM.
